Results reported in paper PMC3240942 (Molecular cell, 2011).
Where no end group is shown, it is not given here.

Tests used:
[3H]Ac-histone H4 = [3H]Ac-histone H4 deacetylation, O-[3H]acetyl-ADP-ribose scintillation counting; type: biochemical; details: [3H]Ac-histone H4 substrate; N=4; "almost"
Procedure, shortened: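 WT or mutant recombinant Sirt1 (including ΔESA, G644P, D650R, G644P/D650R) was reacted with [3H]acetyl-histone H4. Activity was quantified by scintillation counting of released O-[3H]acetyl-ADP-ribose. N=4; mean ± s.e.m.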

[1] = tested on: Lys 382 acetylated-p53 (Ac-p53); test: Deacetylation of Lys 382 acetylated-p53 by recombinant WT/mutant Sirt1; type: biochemical, mouse Sirt1; details: recombinant Sirt1 2 μg, acetylated GST-p53 0.2 μg, 0.5 mM NAD+, pH 7.0, 37 °C; immunoblot
Procedure, shortened: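 Recombinant His-tagged WT or C-terminally truncated/point-mutant mouse Sirt1 (2 μg) incubated with acetylated GST-p53 (0.2 μg) and 0.5 mM NAD+ in 50 mM HEPES pH 7.0, 1 mM DTT, 10 mM MgCl2, 200 mM NaCl plus protease/phosphatase inhibitors. Reactions ran at 37 °C for indicated times and were stopped with SDS sample buffer. Read-out: immunoblot with acetyl-K382 p53 antibody; loading checked by Coomassie, Ponceau S or Western blot.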

Sirt6 = test: Fluorometric Sirt6 deacetylase assay; type: biochemical; details: 150 μM peptide, CycLex SIRT6 fluorometric kit; N=4
Procedure, shortened: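 His-tagged Sirt6 was assayed with the CycLex SIRT6 fluorometric kit. Kit buffer was replaced by 50 mM HEPES pH 7.0, 1 mM DTT, 10 mM MgCl2, 200 mM NaCl plus protease/phosphatase inhibitors. WT or GPDR-mutant ESA peptide (150 μM) or no peptide was present. N=4; mean ± s.e.m.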

[2] = tested on: ESA-deacetylase core interaction; test: Competition of the ESA-deacetylase core interaction; type: binding, mouse; details: competing GPDR-ESA peptide (Figure S2E) or 2 μg GST-LZ (N=5)
Procedure, shortened: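 Biotinylated ESA peptide (100 μl at 300 nmole/ml) bound to 1 ml streptavidin agarose for 1 hr at room temperature, washed with PBS, and resuspended in PBS/1% Triton X-100 with protease inhibitors. 30 μl beads incubated 2 hrs at room temperature with deacetylase core and competitor. Biotin-only beads as negative control. Bound core quantified by immunoblot, N=5, mean ± s.e.m.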

deacetylase core [3] = test: Pull-down of deacetylase core with immobilized GPDR-ESA peptide; type: binding, mouse; details: streptavidin pull-down, Figure S2E top
Procedure, shortened: (§1)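 Biotinylated peptide (mutant ESA or acetyl-H4) was bound to streptavidin agarose for 1 h at room temperature, washed, and held in PBS/1% Triton X-100. Beads (30 μl) took 2 μg GST-fused or His-tagged protein for 2 h at room temperature. Beads were washed with PBS/1% Triton/200 mM NaCl and eluted in β-ME SDS buffer at 95 °C for 10 min. Blots ran on 4–12% SDS-PAGE; biotin-only beads were the control.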

Sirt1 [4] = target: T1, Sirt1 (Mus musculus, UniProt Q923E4); test: Sirt1 deacetylase activity against Ac-p53, peptide added in trans; type: biochemical; details: Figure S2G
T1 sequence (Q923E4 1-737): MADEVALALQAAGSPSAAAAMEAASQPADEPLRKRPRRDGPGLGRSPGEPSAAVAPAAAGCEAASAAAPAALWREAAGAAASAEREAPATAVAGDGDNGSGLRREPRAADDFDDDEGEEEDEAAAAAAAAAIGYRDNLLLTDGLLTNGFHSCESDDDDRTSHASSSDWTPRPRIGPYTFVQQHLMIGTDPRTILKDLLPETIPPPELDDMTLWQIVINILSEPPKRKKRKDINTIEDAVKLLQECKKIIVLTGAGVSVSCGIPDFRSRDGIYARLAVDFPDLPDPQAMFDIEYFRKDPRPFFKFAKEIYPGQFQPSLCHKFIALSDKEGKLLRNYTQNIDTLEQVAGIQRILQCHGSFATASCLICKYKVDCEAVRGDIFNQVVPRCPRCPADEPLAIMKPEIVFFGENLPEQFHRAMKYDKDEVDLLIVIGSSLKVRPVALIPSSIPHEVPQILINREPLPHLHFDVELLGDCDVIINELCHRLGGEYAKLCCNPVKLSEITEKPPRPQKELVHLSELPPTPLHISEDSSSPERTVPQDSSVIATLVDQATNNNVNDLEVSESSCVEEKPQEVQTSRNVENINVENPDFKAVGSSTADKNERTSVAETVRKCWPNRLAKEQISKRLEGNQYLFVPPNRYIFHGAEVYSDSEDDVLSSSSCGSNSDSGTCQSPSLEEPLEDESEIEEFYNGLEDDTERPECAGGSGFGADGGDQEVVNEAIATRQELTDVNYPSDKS

Sirt1 [5] = target: T1, Sirt1; test: Lineweaver-Burk kinetics of Sirt1; type: biochemical; details: against both Ac-H4 and NAD+; Lineweaver-Burk plot
Procedure, shortened: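 His-Sirt1 (2 μg) was pre-incubated 5 min at room temperature in HEPES pH 7.0 buffer with mutant ESA peptide at 0, 60, 120 or 240 μM. Ac-K16 H4 fluorogenic dipeptide was varied at 500 μM NAD+, or NAD+ was varied at 100 μM substrate. Reactions ran 25 min at 37 °C and were stopped with nicotinamide developer; ex 355/em 460 nm, no-NAD+ blank subtracted. Triplicates. Kis/Kii came from a double-reciprocal noncompetitive model fit, Km from the same analysis, kcat from a Michaelis–Menten fit.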

deacetylase core [6] = test: GST pull-down of deacetylase core with GST-LZ or GST-ESA; type: binding, mouse; details: GST pull-down, GST-LZ vs GST-ESA
Procedure, shortened: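 His-tagged deacetylase core (a.a. 184-510) incubated with GST, GST-ESA or GST-LZ (DBC1 LZ, a.a. 243-264), 2 μg of each. Unbound protein washed off on micro-spin columns with PBS/1% Triton X-100/200 mM NaCl. Elution in SDS buffer with β-ME at 95 °C for 10 min; 4–12% gradient SDS-PAGE and Western blot for bound core and GST fusions.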

Sirt1 [7] = target: T1, Sirt1; test: Sirt1 deacetylase activity in presence of GST-LZ; type: biochemical; details: compared to GST alone, Figure S3B
[8] = target: T2, Sirt1 deacetylase core (Core, a.a. 184-510) (mouse, UniProt Q923E4 184-510); test: pull-down
T2 sequence (looked up): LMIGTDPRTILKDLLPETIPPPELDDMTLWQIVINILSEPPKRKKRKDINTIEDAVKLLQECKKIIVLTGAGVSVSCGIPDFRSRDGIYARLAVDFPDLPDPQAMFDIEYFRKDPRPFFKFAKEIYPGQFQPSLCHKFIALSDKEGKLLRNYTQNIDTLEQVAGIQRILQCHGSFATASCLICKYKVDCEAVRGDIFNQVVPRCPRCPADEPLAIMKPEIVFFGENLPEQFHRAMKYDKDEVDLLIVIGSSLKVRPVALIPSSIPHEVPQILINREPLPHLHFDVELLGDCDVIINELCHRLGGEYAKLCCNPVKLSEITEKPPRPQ

[9] = tested on: p53 target genes p21, PUMA and Bim; test: Expression of p53 target genes in H1299 cells; type: cell-based; details: co-expressed p53
Procedure, shortened: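 H1299 cells transiently co-transfected with a p53 expression vector and a WT or ΔESA Sirt1 expression vector; empty vector as control. Levels of the p53-activated genes p21, PUMA and Bim were then visualized.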

native Ac-histone H3 = test: Deacetylation of native Ac-histone H3 by recombinant Sirt1; type: biochemical
p53 = test: Deacetylation of p53 in transfected H1299 cells; type: cell-based; details: co-transfected with p53
Procedure, shortened: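 H1299 cells were transiently co-transfected with a p53 vector and a WT or ΔESA Sirt1 vector; empty vector was the negative control. Acetylated p53 was detected by immunoblot with an acetyl-K382-specific antibody.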

GST-Ac-p53 = test: Pull-down of Sirt1 / core fragments with GST-Ac-p53; type: binding; details: in vitro pull-down
Procedure, shortened: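 In vitro pull-downs with GST-Ac-p53 or GST alone as negative control. Recombinant Flag-tagged full-length or ΔESA (a.a. 631-655 deleted) Sirt1 pulled down with anti-Flag, bound GST-Ac-p53 detected by GST immunoblot, and Sirt1 shown by Coomassie. Alternatively, core (a.a. 184-510) or Core-ESA with GST-Ac-p53 (2 μg each) in GST pull-down, bound core detected by Sirt1 immunoblot.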

Flag-p65 (NF-κB) = test: Co-immunoprecipitation of Sirt1 with Flag-p65 in Hela cells; type: cell-based; details: V5-tagged Sirt1
Procedure, shortened: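 Transient co-transfection of HeLa cells with Flag-NF-κB p65 plus V5-tagged full-length or ΔESA Sirt1. p65 was pulled down with anti-Flag, and bound Sirt1 was detected by anti-V5 immunoblot alongside input levels.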

Ac-H4 = test: Interaction of Sirt1 with Ac-H4 purified from Hela cells; type: binding; details: Figure S3A
Ac-H3 = test: Interaction of Sirt1 with Ac-H3 purified from Hela cells; type: binding; details: Figure S3A
[10] = Pull-down of GST fusion proteins with immobilized GPDR-ESA peptide; type: binding; details: Figure S2F
Procedure, shortened: as §1

## GPDR: Sirt1 with a double mutation G644P and D650R
[3H]Ac-histone H4
  fold reduction of Sirt1 activity: ~10 fold
[1]
  deacetylase activity against Ac-p53: very little deacetylase activity

## GPDR-ESA peptide: ESA peptide containing a mutation of two residues, G644P and D650R (GPDR) (QYLFVPPNRYIFHPAEVYSRSEDDV; also: biotinylated, position not given here)
Sirt6
  effect on Sirt6 activity: had no effect on Sirt6 activity
[2]
  inhibition of ESA-deacetylase core interaction: ESA-deacetylase core interaction was inhibited
Deacetylase core [3]
  binding to deacetylase core: also bound to the deacetylase core
Sirt1 [4]
  inhibition of Sirt1 activity against Ac-p53: also inhibited Sirt1 activity against Ac-p53
Sirt1 [5]
  mode of inhibition: noncompetitive inhibitor

## GST-LZ: LZ domain of DBC1 (a.a. 243-264) fused to GST (LQRRYRSLLVPSDFLSVHLSWL; also: fused to GST, end not given here)
[2]
  inhibition of ESA-deacetylase core interaction: prevented the ESA-deacetylase core interaction
Deacetylase core [6]
  relative strength of interaction with deacetylase core: stronger than the ESA-deacetylase core interaction
Sirt1 [7]
  reduction of Sirt1 deacetylase activity: significantly reduced Sirt1 deacetylase activity

B1: GST-ESA (ESA fused to GST) (domain or fragment, mouse, UniProt Q923E4 631-655, looked up)
chain: QYLFVPPNRYIFHGAEVYSDSEDDV
[8]
  binding result: binds

B2: ΔESA Sirt1: Sirt1 with the 25 a.a. ESA region (a.a. 631-655) deleted (protein)
chain: MADEVALALQAAGSPSAAAAMEAASQPADEPLRKRPRRDGPGLGRSPGEPSAAVAPAAAGCEAASAAAPAALWREAAGAAASAEREAPATAVAGDGDNGSGLRREPRAADDFDDDEGEEEDEAAAAAAAAAIGYRDNLLLTDGLLTNGFHSCESDDDDRTSHASSSDWTPRPRIGPYTFVQQHLMIGTDPRTILKDLLPETIPPPELDDMTLWQIVINILSEPPKRKKRKDINTIEDAVKLLQECKKIIVLTGAGVSVSCGIPDFRSRDGIYARLAVDFPDLPDPQAMFDIEYFRKDPRPFFKFAKEIYPGQFQPSLCHKFIALSDKEGKLLRNYTQNIDTLEQVAGIQRILQCHGSFATASCLICKYKVDCEAVRGDIFNQVVPRCPRCPADEPLAIMKPEIVFFGENLPEQFHRAMKYDKDEVDLLIVIGSSLKVRPVALIPSSIPHEVPQILINREPLPHLHFDVELLGDCDVIINELCHRLGGEYAKLCCNPVKLSEITEKPPRPQKELVHLSELPPTPLHISEDSSSPERTVPQDSSVIATLVDQATNNNVNDLEVSESSCVEEKPQEVQTSRNVENINVENPDFKAVGSSTADKNERTSVAETVRKCWPNRLAKEQISKRLEGNLSSSSCGSNSDSGTCQSPSLEEPLEDESEIEEFYNGLEDDTERPECAGGSGFGADGGDQEVVNEAIATRQELTDVNYPSDKS
modifications: left off: V5, end not stated, kept
[9]
  suppression of p53 target gene expression: failed to suppress the expression of p53 target genes
Native Ac-histone H3
  deacetylase activity against native Ac-histone H3: did not have any deacetylase activity
p53
  deacetylation of p53 in vivo: WT Sirt1, but not ΔESA Sirt1, was able to deacetylate p53
GST-Ac-p53
  binding to GST-Ac-p53: bound poorly to GST-Ac-p53 compared to full-length Sirt1
Flag-p65 (NF-κB)
  co-immunoprecipitation with Flag-p65: did so very poorly
Ac-H4
  interaction with Ac-H4: significantly weakened the interaction
Ac-H3
  interaction with Ac-H3: significantly weakened the interaction
[1]
  deacetylase activity against Ac-p53: did not have any deacetylase activity

B3: GST-Sirtuin domain: GST fused to Sirtuin domain (a.a. 236-490) (protein)
chain: EDAVKLLQECKKIIVLTGAGVSVSCGIPDFRSRDGIYARLAVDFPDLPDPQAMFDIEYFRKDPRPFFKFAKEIYPGQFQPSLCHKFIALSDKEGKLLRNYTQNIDTLEQVAGIQRILQCHGSFATASCLICKYKVDCEAVRGDIFNQVVPRCPRCPADEPLAIMKPEIVFFGENLPEQFHRAMKYDKDEVDLLIVIGSSLKVRPVALIPSSIPHEVPQILINREPLPHLHFDVELLGDCDVIINELCHRLGGEYA
modifications: left off: GST, end not stated, kept
[10]
  binding to immobilized GPDR-ESA peptide: bound to the GPDR-ESA peptide
